# Screening results deposited in PubChem BioAssay by several laboratories.
# Compounds with a hit are over-represented: about 5.1% of the library has one in this group of screens.
# STAT1 act: STAT1 signaling activators, primary screen, cell-based, HTS, luciferase reporter; NIH 3T3 STAT1-luciferase reporter, IFN-gamma, luminescence; 100% = IFN-gamma alone, no compound; activation (% of control), % at 5.5 µM; 200,000 compounds, 2.6% hits;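 active = activation above the screen-wide mean activation plus 3 SD, cut at about 130% in these data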;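 note: raw ratio to IFN-gamma control signal so 100% means no change and 0% no light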
# STAT3 activator: IL-6 driven STAT3 reporter potentiators, primary screen, U3A cells, luciferase, luminescence, MLSCN library; IL-6 STAT3-luciferase reporter; 100% = signal with IL-6 EC80 alone; activation (% of control), % at 5.6 µM; 190,000 compounds, 0.91% hits; AID 871, 2007;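 active = activation above the screen-wide mean of compound activation plus 3 SD, cut at about 130% in these data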;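 note: 0% = background luminescence of wells with medium and substrate only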
#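 Assay system – human STAT1-deficient U3A cells with stable STAT3-luciferase reporter · Also added – IL-6 (33 ng/mL) · Schedule – compound 1 h, then IL-6 6 h at 37 °C · Technique – reporter luminescence signal · Evaluation – % activation versus median of IL-6-stimulated wells · Benchmarks – IL-6-only wells as 100% reference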
# APP 5'UTR act: activators of APP 5'UTR luciferase reporter, primary screen, SH-SY5Y cells; SH-SY5Y APP 5'UTR luciferase reporter, luminescence; zero percent = DMSO vehicle wells; activation, % at 2 µM; 190,000 compounds, 1% hits; AID 1276, 2008;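 active = activation above a set limit, based on mean plus 3 SD of controls, cut at about 140% in these data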
# STAT1 blocker: STAT1 signaling inhibitors, primary screen, cell-based, HTS, luciferase reporter; NIH 3T3 STAT1-luciferase reporter, IFN-gamma, luminescence; inhibition, % at 5.5 µM; 200,000 compounds, 0.35% hits;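 active = inhibition above a set limit, the mean inhibition across all tested compounds plus 3 SD, cut at about 34% in these data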;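 note: 0% = IFN-gamma with DMSO and 100% = IFN-gamma with 300 µM nifuroxazide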
# NF-kB neuron act: activators of NF-kB expression in neurons, primary screen, cell-based, HTS. human neuronal cells, NF-kB reporter expression; active compounds read high. fold change at 12.5 µM. 190,000 compounds, 1.6% hits. AID 1239, 2008; in the data active = fold change above about 3.3
# STAT3 inh: IL-6 driven STAT3 reporter inhibitors, primary screen, U3A cells, luciferase, luminescence, MLSCN library | inhibition, % at 5.5 µM | IL-6 STAT3-luciferase reporter; host cell line lacks STAT1 | 190,000 compounds, 0.89% hits | AID 862, 2007;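 active = inhibition above the mean inhibition across all screened compounds plus 3 SD, cut at about 44% in these data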;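 note: 0% = DMSO only wells and 100% = 100 µM nifuroxazide control wells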
# STAT1 activ conf: STAT1 signaling activators, confirmation, cell-based, HTS, luciferase reporter. 1,200 compounds, 97% hits. activation (% of control), % at 5.7 µM. NIH 3T3 STAT1-luciferase reporter, IFN-gamma potentiation, luminescence; 100% = IFN-gamma EC80 alone, no compound. shares compounds with STAT1 act;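 active = activation above a set limit carried over from the earlier primary STAT1 screen, cut at about 140% in these data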;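 note: simple ratio to median IFN-gamma plus DMSO wells so 0% means no light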
# NFkB act STAT1ct: NF-kB reporter activators, TNF-alpha stimulated, counter-screen for STAT1 activator project, cell-based, HEK293T, luciferase luminescence | 1,200 compounds, 43% hits | shares compounds with STAT1 act | 100% = TNF-alpha with vehicle only | activation (% of control), % at 5.7 µM;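 active = activation above the mean of solvent-only control wells plus 3 SD, set per campaign, cut at about 130% in these data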;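 note: TNF-alpha given at a submaximal dose yielding about 80% of full reporter signal; values are well signal over median control so 100% means no change and 0% no light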
# STAT3 act STAT1c: STAT3 reporter activation by STAT1 hits, confirmation, counter-screen for STAT1 activator project, U3A cells, luciferase, luminescence; shares compounds with STAT1 act; activation (% of control), % at 5.7 µM; AID 1316, 2008; 1,200 compounds, 46% hits; IL-6; cells lack STAT1; 100 = IL-6 alone, no compound effect;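 active = activation above the solvent-only control well mean plus 3 SD, set per plate batch, cut at about 110% in these data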;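 note: 0% = no luminescence and 100% = median IL-6 plus DMSO wells; higher means more STAT3 reporter activation so hits are non-selective activators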
# The depositor's hits bear a star; . = no result given.
SMILES,STAT1 act,STAT3 activator,APP 5'UTR act,STAT1 blocker,NF-kB neuron act,STAT3 inh,STAT1 activ conf,NFkB act STAT1ct,STAT3 act STAT1c
CCC(C)NC(=O)c1cc2cc3ccc(OC)cc3nc2s1 (centres undefined),153.4*,78.2,214.1*,-58.5,5.02*,30.2,252.0*,130.4,102.1
Cc1c(C(=O)Nc2cccc([N+](=O)[O-])c2)csc1-c1ccccc1,165.2*,115.7,194.4*,-72.5,3.84*,-7.8,237.7*,127.5,139.4*
CCOC(=O)CSc1nc2cc(OC)ccc2cc1C#N,168.1*,103.9,172.7*,-75.2,8.11*,-2.0,258.5*,144.7*,111.8*
Cc1ccnc(NC(=O)Nc2ccc(F)cc2)c1,157.8*,97.1,84.0,-62.9,4.81*,6.9,224.4*,131.4,107.5
C=CCn1c(=O)c(C(=O)Nc2ccccc2S(N)(=O)=O)c(O)c2ccccc21,170.6*,130.7,46.4,-79.0,3.15,-33.5,186.9*,129.1,146.0*
Cn1cccc1Cc1nnc(SCC(=O)Nc2ccc3c(c2)OCCO3)n1CCc1ccccc1,105.7,109.3,2.7,-6.3,0.72,-6.5,.,.,.
Cc1ccc(NC(=O)c2ccc(OC(=O)COc3cccc(Cl)c3)cc2)cc1,153.8*,112.2,110.6,-60.4,1.64,-17.7,170.3*,128.7,110.8*
CCC(C)(C)NC(=S)Nc1ccc(-c2nc3ccc(C)cc3s2)cc1,176.6*,81.6,172.6*,-86.0,2.47,20.6,199.6*,129.7,106.7
CN(C)S(=O)(=O)c1ccc2nc(NC(=O)c3cccs3)sc2c1,153.1*,110.7,128.7,-57.8,3.51*,-9.0,178.7*,115.2,116.9*
c1ccc(OCc2cc(-c3ccccc3)no2)cc1,151.6*,90.3,58.6,-54.2,1.97,12.4,169.4*,131.3,98.7
CC(Nc1nc(-c2ccc3c(c2)NC(=O)CO3)cs1)c1ccccc1 (centres undefined),111.8,95.1,2.9,-12.5,1.23,5.9,.,.,.
N#Cc1c(/N=C/C=C/c2ccccc2)sc2c1CCCC2,91.9,94.5,5.2,9.0,1.04,12.9,.,.,.
Cc1ccc(NC(=O)Cn2cnc3c(nnn3Cc3ccc(F)cc3)c2=O)cc1,97.4,100.8,10.9,1.9,1.08,6.2,.,.,.
CCN(Cc1cnn(C)c1)C(=O)CC1C(=O)NCCN1Cc1cccc(OC)c1OC (centres undefined),102.5,97.6,8.5,-4.6,1.22,7.8,.,.,.
O=C(CCn1cnnn1)Nc1ccc(Cl)c(Cl)c1,99.4,101.5,-10.5,-0.9,0.95,-0.5,.,.,.
CC[n+]1c(/C=C2/C=C(C)CC(C)C2)sc2ccccc21 (centres undefined),71.4,86.0,-8.9,29.4,0.81,18.6,.,.,.
O=C(/C=C/c1cccc(F)c1)N1CCc2ccccc21,199.0*,85.4,199.8*,-112.9,0.98,17.8,238.3*,117.2,98.6
Cc1ccc2nc(NC(=O)Cc3cccs3)sc2c1,153.8*,83.7,93.6,-58.3,3.7*,25.1,180.0*,137.0*,86.5
CS(=O)(=O)N1CCC(C(=O)NCc2ccccc2)CC1,106.9,97.9,-0.6,-7.7,1.21,7.9,.,.,.
